Laboratory results published in ChEMBL document CHEMBL4613272, “Anti-HIV-Active Nucleoside Triphosphate Prodrugs” (J Med Chem, 2020).

Tests used:
[1] = Cytotoxicity against human CEM cells assessed as reduction in cell proliferation; type: cell-based; conditions: CEM cells (CCRF-CEM)
Method in brief: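 CC50 is the compound concentration inhibiting CEM CD4+ T-cell proliferation by 50%. Mean ± SD of n=2-3 independent experiments.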

[2] = Prodrug conversion in pH 7.3 phosphate buffered saline assessed as pig liver esterase-mediated gamma-(C16-ACB)-d4TTP formation by HPLC analysis; type: ADME, Sus scrofa; conditions: in vitro
Method in brief: (§1)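 Prodrug diluted from 50 mM DMSO stock through a 6.0 mM intermediate into DMSO/50 mM PBS pH 7.3. Started with pig liver esterase (3 mg/mL solution in PBS) and shaken at 37 °C, 800 rpm. Aliquots quenched in MeOH at intervals, filtered, stored in liquid nitrogen and analysed by RP18 HPLC.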

[3] = Half life in pH 7.3 phosphate buffered saline in presence of pig liver esterase by HPLC analysis; type: ADME, Sus scrofa; method in brief: as §1
[4] = Selectivity index, ratio of CC50 for human CEM cells to EC50 for HIV1 HE infected in human CEM/0 cells; conditions: CEM cells (CC50) and HIV1 HE infected CEM/0 cells (EC50)
[5] = Prodrug conversion in human CEM/0 cell extracts assessed as gamma-(C16-ACB)-d4TTP formation by HPLC analysis; type: ADME; conditions: ccrf-cem
Method in brief: (§2)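 Cell extract prepared from CEM cells grown in RPMI-1640-based medium to ~3·10^6 cells/mL. Cells washed twice in cold PBS, resuspended at 10^8 cells/mL, sonicated, cleared at 10,000 rpm and stored at -80 °C. Prodrug at 6.0 mM hydrolysis solution in DMSO-d6 mixed with water and extract at 37 °C over time. Samples iced, sonicated and centrifuged; supernatant analysed by RP18 HPLC. t1/2 calculated as for chemical hydrolysis.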

[6] = Half life in human CEM/0 cell extracts by HPLC analysis; type: ADME, CCRF-CEM; method in brief: as §2
[7] = Prodrug conversion in pH 7.3 phosphate buffered saline assessed as pig liver esterase-mediated d4TMP formation by HPLC analysis; type: ADME, Sus scrofa; conditions: in vitro; method in brief: as §1
[8] = Prodrug conversion in human CEM/0 cell extracts assessed as d4TDP formation by HPLC analysis; type: ADME; conditions: ccrf-cem; method in brief: as §2
[9] = Prodrug conversion in pH 7.3 phosphate buffered saline assessed as pig liver esterase-mediated d4TTP formation by HPLC analysis; type: ADME, Sus scrofa; conditions: in vitro; method in brief: as §1
[10] = Prodrug conversion in human CEM/0 cell extracts assessed as d4TMP formation by HPLC analysis; type: ADME; conditions: ccrf-cem; method in brief: as §2
[11] = system: Human immunodeficiency virus 2; assay: Antiviral activity against HIV2 ROD infected in thymidine kinase-deficient human CEM cells assessed as inhibition of virus-induced giant cell formation measured after 4 to 5 days by microscopic analysis; conditions: Human immunodeficiency virus 2, ISOLATE ROD, CCRF-CEM
[12] = Half life in pH 7.3 phosphate buffered saline by HPLC analysis; type: physicochemical
Method in brief: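 Prodrug from 50 mM DMSO-d6 stock diluted to 1.9 mM with water/DMSO-d6. Reaction started by adding phosphate buffer (50 mM stock, pH 7.3). Products followed by analytical RP18 HPLC with TBAA or TEAA buffer/acetonitrile gradient.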

[13] = Prodrug conversion in human CEM/0 cell extracts assessed as d4TTP formation by HPLC analysis; type: ADME; conditions: ccrf-cem; method in brief: as §2
[14] = system: Human immunodeficiency virus 1; assay: Antiviral activity against HIV1 HE infected in human CEM/0 cells assessed as inhibition of virus-induced giant cell formation measured after 4 to 5 days by microscopic analysis; conditions: Human immunodeficiency virus 1, HE, CCRF-CEM
[15] = system: Human immunodeficiency virus 2; assay: Antiviral activity against HIV2 ROD infected in human CEM/0 cells assessed as inhibition of virus-induced giant cell formation measured after 4 to 5 days by microscopic analysis; conditions: Human immunodeficiency virus 2, ISOLATE ROD, CCRF-CEM
[16] = Prodrug conversion in human CEM/0 cell extracts assessed as gamma-(C6-ACB)-d4TTP formation by HPLC analysis; type: ADME; conditions: ccrf-cem; method in brief: as §2
[17] = Cytotoxicity against mouse eEND.2 cells assessed as reduction in cell viability by WST-1 assay; type: cell-based; conditions: read-out: LD50 (the source's name)

Drug metabolism [2] | half-life [3] | Drug metabolism [5] | half-life [6] | Drug metabolism [7] | Drug metabolism [8] | Drug metabolism [9] | Drug metabolism [10] | EC50 [11] | half-life [12] | Drug metabolism [13] | EC50 [14] | EC50 [15] | Drug metabolism [16] | SMILES | CC50 [1] | selectivity ratio [4] | CC50 [17]
Metabolite_Detected | 282 min | Metabolite_Detected | 114 min | Metabolite_Notdetected | Metabolite_Detected | Metabolite_Detected | Metabolite_Detected | 110 nM | 3.46 days | Metabolite_Notdetected |  |  |  | CCCCCCCCCCCCCCCCOC(=O)Oc1ccc(COP(=O)(OCc2ccc(OC(=O)CC)cc2)OP(=O)(O)OP(=O)(O)OC[C@@H]2C=C[C@H](n3cc(C)c(=O)[nH]c3=O)O2)cc1.N.N (stereo partly drawn) | 34 µM | 1260 | 
 |  |  | 150 min |  |  | Metabolite_Detected |  | 210 nM | 3.96 days |  | 300 nM | 70 nM | Metabolite_Detected | CCCCCCCCCCCC(=O)Oc1ccc(COP(=O)(OCc2ccc(OC(=O)OCCCCCC)cc2)OP(=O)(O)OP(=O)(O)OC[C@@H]2C=C[C@H](n3cc(C)c(=O)[nH]c3=O)O2)cc1.N.N (stereo partly drawn) | 41 µM | 137 | 
 |  |  |  |  |  |  |  |  |  |  |  |  |  | OCc1ccc(O)cc1 [PARAHYDROXYBENZYL ALCOHOL] |  |  | 50 mM
